# From PubChem BioAssay
# MrgX1 PAM: human MrgX1 positive allosteric modulation, primary screen | B-score at 10 µM | AID 588675 | MrgX1-HEK293, Fluo-4 calcium flux, FDSS; hits give high values | Q96LB2 | 0.63% of 310,000 active;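 active = plate-corrected calcium response at least 3 library SD above typical, normal starting fluorescence, not activating the receptor alone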;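 also: compound read alongside a low EC10 to EC30 dose of BAM8-22 agonist; peak minus trough fluorescence over baseline measured at the second addition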
# Target sequence (Q96LB2 whole entry, looked up): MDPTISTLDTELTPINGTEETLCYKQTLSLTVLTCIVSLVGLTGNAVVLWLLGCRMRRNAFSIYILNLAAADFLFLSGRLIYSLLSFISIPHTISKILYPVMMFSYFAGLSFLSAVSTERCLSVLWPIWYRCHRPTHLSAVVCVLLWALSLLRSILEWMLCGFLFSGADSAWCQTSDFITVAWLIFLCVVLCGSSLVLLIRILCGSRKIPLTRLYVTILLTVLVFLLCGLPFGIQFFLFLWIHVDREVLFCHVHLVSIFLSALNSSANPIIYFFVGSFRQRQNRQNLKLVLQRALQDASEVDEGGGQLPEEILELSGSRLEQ
# RGS4 act: potentiators or activators of RGS4; B-score at 10 µM; 0.92% of 310,000 active; HEK293 M3R/inducible RGS4, carbachol calcium flux Fluo4; hits give low values;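 active = B-score of the integrated calcium signal more than 4 SD below the library mean, with starting fluorescence not abnormally high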;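 also: negative B-score means reduced calcium response which marks RGS4 activation or potentiation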
#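 Also added: carbachol at ECmax as muscarinic agonist stimulus; Assay system: HEK293 cells with stable M3R and inducible RGS4; Timing: overnight RGS4 induction, 30 min dye load 37 °C, 20 min compound RT; Measured by: Fluo4-AM (2 µM) calcium-flux fluorescence, kinetic read.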
# MrgX1 agonist: agonists of human MrgX1 receptor; Q96LB2; AID 588627; MrgX1-HEK293 cells, Fluo-4 calcium fluorescence, agonist mode; hits give high values; B-score at 10 µM; 0.44% of 310,000 active;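 active = calcium response B-score plate-corrected fluorescence ratio at least 3 library SD, with starting fluorescence B-score inside 5 SD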
#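 Material: HEK293 cells stably expressing human MrgX1 receptor | Quantity: 15,000 cells per well | Times: Cells plated overnight, dye loaded 0.5 h 37 °C, 0.5 h room temperature | Measured by: Kinetic Fluo-4 NW fluorescence of intracellular calcium | Control set: Positive and negative controls per plate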
# RGS4 inh: inhibitors of human RGS4; AID 463165; P49798; HEK293 M3R/RGS4 inducible, Fluo-4 calcium flux; hits give high values; triggered by carbachol at its EC20; B-score at 10 µM; 0.45% of 310,000 active;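 active = B-score, a plate-corrected calcium signal, over three deviations above library mean, with baseline fluorescence within five deviations of library mean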;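 also: RGS4 expression induced by doxycycline in cells with stable M3 receptor; B-score is computed from the integrated fluorescence ratio over baseline after carbachol; higher B-score means a larger calcium signal and so more RGS4 inhibition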
# Target sequence (P49798 whole entry, looked up): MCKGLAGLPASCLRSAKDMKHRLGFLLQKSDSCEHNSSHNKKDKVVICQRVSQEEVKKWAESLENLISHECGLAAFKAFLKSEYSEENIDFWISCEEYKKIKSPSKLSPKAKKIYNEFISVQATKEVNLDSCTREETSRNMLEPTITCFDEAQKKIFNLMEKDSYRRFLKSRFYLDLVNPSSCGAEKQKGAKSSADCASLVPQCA
# MrgX1 antagonist: blocks BAM8-22 activation of human MrgX1 receptor; Q96LB2; 1.3% of 310,000 active; MRGX1-HEK293 calcium flux, Fluo-4, BAM8-22 antagonism; hits give low values; B-score at 10 µM;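 active = calcium-response B-score plate-corrected more than 3 library SD below zero, starting fluorescence within 5 deviations, no agonist response on first addition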;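 also: peak minus trough fluorescence over baseline after final BAM8-22 challenge near maximal dose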
# Numbers stand for hits; . = inactive; / = not tested or not shown; ! = not active in a repeat. This is a sample that favours compounds with a hit; in the whole collection about 3.5% have one here.
SMILES,MrgX1 PAM,RGS4 act,MrgX1 agonist,RGS4 inh,MrgX1 antagonist
Nc1nnc(Cc2ccc(Cl)c(Cl)c2)s1,.,.,.,.,.
O=C(CCCSc1ccccc1)Nc1nc(-c2ccco2)c(-c2ccco2)s1,.,.,.,.,.
Cc1cc(C(=O)N2CCCC(CCC(=O)N3CCN(c4ccccn4)CC3)C2)c(C)o1 (stereo unspecified),.,.,.,.,.
Cc1cc(=O)n2nc(N3CCCC(C(=O)N4CCc5ccccc54)C3)sc2n1 (stereo unspecified),.,-7.7,.,.,.
OC1(c2cccs2)CN(c2ccc(Cl)cc2)C2=[N+]1CCCS2 (stereo unspecified),.,.,28,.,.
CCOC(=O)Nc1ccc2c(c1)N(C(=O)N(C)C)c1ccccc1CC2,.,.,.,.,.
N=C1S/C(=C\c2ccc(-c3cccc(Cl)c3)o2)C(=O)N1c1nccs1,.,.,.,.,.
CC(/C=C1\SC(=S)N(c2ccc(C(=O)O)cc2)C1=O)=C\c1ccccc1,.,-8.44,.,.,-9.62
COC(=O)c1ccc(N2CCc3ccccc32)c([N+](=O)[O-])c1,7.7,.,.,.,.
Cc1ccccc1C(=O)OC1CCCN(C)C1 (stereo unspecified),.,.,.,.,.
CSc1nnc(C)c(=O)n1COC(=O)c1ccc([N+](=O)[O-])cc1,12.2,.,.,.,.
O=c1[nH]c(/C=C/c2cccc([N+](=O)[O-])c2)c([N+](=O)[O-])c(=O)[nH]1,.,.,.,.,.
O=C(Nc1ccc(Br)c(C(F)(F)F)c1)c1ccc(C(F)(F)F)cc1,.,.,.,.,-7.23
Cc1cc(C)cc(-n2c(C)cc(/C=N\NC(=O)COc3cccc4cccnc34)c2C)c1,.,-8.7,.,.,.
O=C(/C=C/c1ccccc1)c1ccccn1,.,.,39,.,.
CCCSc1nnc(NC(=O)c2sc3nc(-c4cccs4)ccc3c2N)s1,.,.,38.2,.,.
C=CCn1c(SCCCC)nc(O)cc1=O,10!,.,.,.,.
O=c1c2ccccc2c(/C=N/c2nnc(Cc3ccccc3)s2)c(O)n1-c1ccc(Cl)cn1,16,.,.,.,.
Cc1c2ccccc2nc2ccccc12,.,.,.,.,.
Cc1cc(/C=N/n2cnnc2)c(C)n1-c1ccc(Cl)cc1,.,.,.,.,.
COc1ccc(N2C(=O)CS/C2=C\[N+](=O)[O-])cc1,.,.,.,.,.
NC[C@H](O)c1ccc(O)c(O)c1,.,/,39,/,.
CCN(CC)c1ccc(S(=O)(=O)N2CCOCC2)cc1NC(=O)COC(=O)/C=C/c1ccc(C)o1,.,-9.6,.,.,.
C[C@H]1C=C(C(=O)NC2CC2)O[C@@H](OCc2ccc(CO)cc2)C1,.,.,.,.,.
COc1cccc(NC(=O)CN(C)C(=O)CCNC(=O)c2ccc(Br)cc2)c1,.,.,.,.,-8.94
SMILES,MrgX1 PAM,RGS4 act,MrgX1 agonist,RGS4 inh,MrgX1 antagonist
CC(=O)Oc1cccc(/C=c2\sc3nc(-c4ccco4)nn3c2=O)c1,.,.,.,.,.
CCN(CC)CCOC(=O)C1(c2ccc([N+](=O)[O-])cc2)CCCC1,.,/,.,/,.
CC1(C)C=Cc2cc(-c3coc4cc(O)cc(O)c4c3=O)cc(O)c2O1,.,.,.,.,-5.25
CC(=O)Nc1ccc(S(=O)(=O)NC2CC(=O)N(c3ccc(C)cc3)C2)cc1 (stereo unspecified),.,.,.,.,.
N=C1C(c2ccccc2)=C(O)CN1CCCO,.,.,.,.,.
CC[C@H](C)[C@@H](C(=O)NCCCCCCCCCCC(=O)N1CCN(C(=O)OC(C)(C)C)CC1)n1cc(CCCCN=C(NC(=O)OC(C)(C)C)NC(=O)OC(C)(C)C)nn1,.,/,.,/,.
CC1CCC(C(C)C)C(OP(=O)(c2ccc(N(C)C)cc2)C(O)c2cccnc2)C1 (stereo unspecified),.,.,.,.,-8.7
NC(=O)c1coc(-c2ccccc2)n1,.,-7.1,.,.,.
C#CCOCCOCCOCCNc1nc(N2CCN(C(=O)CCCCCCCCCCNC(=O)[C@H](CCCCN)n3cc(C[C@@H](C)CC)nn3)CC2)nc(N2CCN(C(=O)CCCCCCCCCCNC(=O)[C@H](CCCCN)n3cc(C[C@@H](C)CC)nn3)CC2)n1,.,/,89,/,.
CCOc1ccc(NC(=O)CSc2nnc(-c3ccncc3)n2CC2CCCO2)cc1 (stereo unspecified),.,.,.,.,-6.7
CSc1ccc(CCNC(=O)CCc2nnc3ccc(N4CCC5(CC4)OCCO5)nn23)cc1,.,.,.,.,.
Cc1ccccc1N=C(NOCc1ccc(Cl)cc1Cl)c1nonc1N,.,-7.3,.,.,.
CC1CCCN(CCOCCOc2ccc(Br)cc2Cl)C1 (stereo unspecified),.,-7.5,.,.,.
CCOc1ccc(S(=O)(=O)Nc2ccc(C(=O)NCC(C)(C)N3CCOCC3)cc2)cc1,.,.,.,.,-4.9
CC(=O)Nc1ccc(C(=O)CSc2nnnn2C2CCCC2)cc1,.,.,.,.,.
COc1ccc(-c2csc(NC(=O)CSc3n[nH]c(C)n3)n2)cc1,6.9,.,.,.,.
COCC(=O)Nc1cc(Cl)c(OC)cc1OC,.,.,.,.,.
Cc1ccc(-c2cc(Cc3ccc(F)cc3)c(=O)[nH]n2)cc1,.,.,.,.,.
CCC(C)(C)n1nnnc1C(c1ccc2ncccc2c1)N1CCN(Cc2ccc3c(c2)OCO3)CC1 (stereo unspecified),.,.,.,.,.
O=C(Cc1c[nH]c2ccccc12)NCc1ccccc1F,.,.,.,.,.
CCOC(=O)COn1c(-c2cccc(Cl)c2)nc2ccc([N+](=O)[O-])cc21,.,.,.,.,-6.23
CCOc1ccc(NC(=O)CN(C)C(=O)c2cn(-c3ccc(F)cc3)nc2-c2cccc(OC)c2)cc1OCC,.,-7.2,.,.,.
Cc1ccccc1C(=O)Nc1ccc(S(=O)(=O)N2CCCC2)cc1,.,.,.,.,.
CN1CCN(/C=N/c2sc3c(c2C#N)CCCCC3)CC1,.,.,.,.,.
C=CCC(C)(NCc1ccccc1)c1ccc(C)cc1 (stereo unspecified),7.6,.,.,.,.
Cc1ccc(CN2CC(C(=O)N3CCN(c4ccccc4O)CC3)CC2=O)cc1 (stereo unspecified),.,.,.,.,.
Cc1cccc(CSC(Nc2ccc(F)cc2)=C(C#N)C#N)c1,.,.,.,.,-6.6
O=C(Nc1cccc(/C=C/c2ccccn2)c1)c1ccc(-n2cncn2)c([N+](=O)[O-])c1,.,-7.72,.,.,.
